A short description of data set [1]: Solubility by shake-flask method. The format is physicochemical. A digest of the protocol: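 Modified shake-flask method: about 1 mg compound shaken overnight in 1 mL PBS, pH 6.8. Supernatant analysed by LC/MS/MS; 2 measurements.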
In data set [2] the target is T1, Intermediate conductance calcium-activated potassium channel protein 4 (Homo sapiens, UniProt O15554). The data set can be described thus: Inhibition of Gardos channel in human RBC assessed as inhibition of ionomycin-stimulated [86Rb] efflux.
T1 sequence (O15554 whole entry): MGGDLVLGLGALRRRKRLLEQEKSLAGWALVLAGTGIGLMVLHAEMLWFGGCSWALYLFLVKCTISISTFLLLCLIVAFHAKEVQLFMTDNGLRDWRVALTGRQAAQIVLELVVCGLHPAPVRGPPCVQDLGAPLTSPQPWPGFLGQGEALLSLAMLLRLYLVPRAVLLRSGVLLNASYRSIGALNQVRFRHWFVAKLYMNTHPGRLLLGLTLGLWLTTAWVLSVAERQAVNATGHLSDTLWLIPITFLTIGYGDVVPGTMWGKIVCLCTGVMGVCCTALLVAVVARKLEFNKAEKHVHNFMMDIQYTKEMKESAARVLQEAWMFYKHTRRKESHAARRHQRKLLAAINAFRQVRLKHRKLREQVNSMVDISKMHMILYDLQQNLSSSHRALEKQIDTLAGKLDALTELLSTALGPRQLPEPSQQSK
The next data set concerns Liver. The data set can be described thus: Intrinsic clearance in rat liver microsome S9 fraction as % compound remaining after incubation. Type of data set: ADME, subcellular. (In general: Liver microsomes are vesicles of endoplasmic reticulum, rich in cytochrome P450 enzymes.)
A short description of data set [3]: Bioavailability in Sprague-Dawley rat at 1 mg/kg, iv or 10 mg/kg, po. Type of data set: ADME, organism-based. The following applies: in vivo. In short, it runs like this:
(§1)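 Male Sprague-Dawley rats (251–299 g), n = 3 per time point. Dosed 1 mg/Kg IV by tail vein in PEG-400/cremophor-EL, or 10 mg/Kg by oral gavage in 0.5% aqueous methylcellulose. Plasma sampled 0.08–24 h (IV) or 0.5–24 h (PO) and quantified by LC-MS, LLOQ 1 ng/mL. Noncompartmental analysis; Cmax and Tmax read from the data; AUC by linear-log trapezoidal rule.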

The test system of data set [4] is Mus musculus. Put plainly: Effect on mean corpuscular hemoglobin concentration in SAD1 mouse model at 10 mg/kg, po bid after 11 days. Type of data set: functional. In short, it runs like this: (§2)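 Transgenic SAD-1 mice of both sexes, 3–6 months, 25–30 g, given vehicle or compound by oral gavage twice daily. Blood parameters taken at baseline and at days 7 and 14 (20 mg/kg arm) or days 11 and 21 (10 mg/kg arm). Hematocrit measured by micro-Hct centrifugation; cells washed three times in PBS (330 mOsm) at 25 °C.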

Data set [5] in a line: Cmax in Sprague-Dawley rat at 1 mg/kg, iv or 10 mg/kg, po. Type of data set: ADME, organism-based. As to conditions: in vivo. A digest of the protocol: as §1
A further data set deals with CYP3A4 (Homo sapiens, UniProt P08684). The data set can be described thus: Inhibition of CYP3A4 at 10 uM. Type of data set: ADME.
Sequence of CYP3A4 (P08684 whole entry): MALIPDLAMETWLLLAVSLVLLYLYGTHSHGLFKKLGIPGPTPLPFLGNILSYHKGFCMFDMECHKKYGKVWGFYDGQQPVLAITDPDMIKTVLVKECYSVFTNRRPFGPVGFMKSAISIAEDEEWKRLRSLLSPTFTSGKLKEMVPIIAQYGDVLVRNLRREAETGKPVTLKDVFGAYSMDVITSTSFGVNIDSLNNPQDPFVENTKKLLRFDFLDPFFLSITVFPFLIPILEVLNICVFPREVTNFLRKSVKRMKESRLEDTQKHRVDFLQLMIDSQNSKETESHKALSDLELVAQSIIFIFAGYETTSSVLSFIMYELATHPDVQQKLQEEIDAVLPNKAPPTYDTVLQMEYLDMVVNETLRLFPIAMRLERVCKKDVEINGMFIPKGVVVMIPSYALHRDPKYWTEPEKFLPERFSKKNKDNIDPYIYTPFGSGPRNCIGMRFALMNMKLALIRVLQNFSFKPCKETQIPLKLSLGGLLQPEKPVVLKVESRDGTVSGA
Data set [6] has as its system Mus musculus. Put plainly: Effect on hematocrit levels in SAD1 mouse model at 10 mg/kg, po bid after 11 days. Type of data set: functional. A digest of the protocol:
as §2

Data set [7] relates to Mus musculus. Put plainly: Effect on gardos channel activity in SAD1 mouse model at 10 mg/kg, po bid after 11 days. The format is functional.
Data set [8] deals with Mus musculus. Put plainly: Effect on gardos channel activity in SAD1 mouse model at 10 mg/kg, po bid after 21 days. Type of data set: functional.
Data set [9] concerns Mus musculus. Put plainly: Effect on mean corpuscular hemoglobin concentration in SAD1 mouse model at 10 mg/kg, po bid after 21 days. The format is functional. In short, it runs like this:
as §2

The subject of data set [10] is Mus musculus. The data set can be described thus: Effect on hematocrit levels in SAD1 mouse model at 10 mg/kg, po bid after 21 days. Type of data set: functional. A digest of the protocol:
as §2

A short description of data set [11]: Half life in Sprague-Dawley rat at 1 mg/kg, iv or 10 mg/kg, po. The format is ADME, organism-based. The following applies: in vivo. In short, it runs like this:
as §1

The nature of data set [12]: Tmax in Sprague-Dawley rat at 1 mg/kg, iv or 10 mg/kg, po. The format is ADME, organism-based. As to conditions: in vivo. A digest of the protocol: as §1
Data set [13] concerns Mus musculus. Put plainly: Effect on hematocrit levels in SAD1 mouse model at 20 mg/kg, po bid after 14 days. Type of data set: functional. In short, it runs like this: as §2
For data set [14], the system named is Mus musculus. Put plainly: Effect on mean corpuscular hemoglobin concentration in SAD1 mouse model at 20 mg/kg, po bid after 14 days. Type of data set: functional. A digest of the protocol:
as §2

In data set [15] the test system is Mus musculus. Put plainly: Effect on mean corpuscular hemoglobin concentration in SAD1 mouse model at 20 mg/kg, po bid after 7 days. Type of data set: functional. In short, it runs like this: as §2
Data set [16] concerns Mus musculus. Put plainly: Effect on hematocrit levels in SAD1 mouse model at 20 mg/kg, po bid after 7 days. The format is functional. A digest of the protocol:
as §2

The test system of data set [17] is Mus musculus. The data set can be described thus: Effect on gardos channel activity in SAD1 mouse model assessed by measuring [86Rb]/L of cells at 20 mg/kg, po bid after 14 days. The format is functional.
Data set [18] has as its system Mus musculus. Put plainly: Effect on gardos channel activity in SAD1 mouse model assessed by measuring [86Rb]/L of cells at 20 mg/kg, po bid after 7 days. The format is functional.
Data set [19] concerns the target T1, Intermediate conductance calcium-activated potassium channel protein 4. Put plainly: Inhibition of Gardos channel in human RBC assessed as […] at 10 uM.
The next data set concerns the target hERG (KCNH2) (Homo sapiens, UniProt Q12809). The data set can be described thus: Inhibition of human ERG at 10 uM.

For orientation: thermodynamic solubility means solubility found after equilibrating the solid with the medium. As a reminder, the IC50 is the concentration needed to halve the response being measured. As usually defined, the bioavailability is the share of a dose that reaches the circulation, judged against a reference dose that is usually intravenous. Higher therefore signals good availability. Broadly, the Cmax is the peak of the concentration-time curve. As a reminder, the inhibition is the share of the control response that was lost under treatment. What is called half-life is the time in which the quantity being followed falls by half. In general, Tmax refers to the time at which the peak concentration occurs.

Values after ≈ are worked out from the molar mass of the structure shown. Bounds are passed on as bounds.

Sequence of hERG (KCNH2) (Q12809 whole entry): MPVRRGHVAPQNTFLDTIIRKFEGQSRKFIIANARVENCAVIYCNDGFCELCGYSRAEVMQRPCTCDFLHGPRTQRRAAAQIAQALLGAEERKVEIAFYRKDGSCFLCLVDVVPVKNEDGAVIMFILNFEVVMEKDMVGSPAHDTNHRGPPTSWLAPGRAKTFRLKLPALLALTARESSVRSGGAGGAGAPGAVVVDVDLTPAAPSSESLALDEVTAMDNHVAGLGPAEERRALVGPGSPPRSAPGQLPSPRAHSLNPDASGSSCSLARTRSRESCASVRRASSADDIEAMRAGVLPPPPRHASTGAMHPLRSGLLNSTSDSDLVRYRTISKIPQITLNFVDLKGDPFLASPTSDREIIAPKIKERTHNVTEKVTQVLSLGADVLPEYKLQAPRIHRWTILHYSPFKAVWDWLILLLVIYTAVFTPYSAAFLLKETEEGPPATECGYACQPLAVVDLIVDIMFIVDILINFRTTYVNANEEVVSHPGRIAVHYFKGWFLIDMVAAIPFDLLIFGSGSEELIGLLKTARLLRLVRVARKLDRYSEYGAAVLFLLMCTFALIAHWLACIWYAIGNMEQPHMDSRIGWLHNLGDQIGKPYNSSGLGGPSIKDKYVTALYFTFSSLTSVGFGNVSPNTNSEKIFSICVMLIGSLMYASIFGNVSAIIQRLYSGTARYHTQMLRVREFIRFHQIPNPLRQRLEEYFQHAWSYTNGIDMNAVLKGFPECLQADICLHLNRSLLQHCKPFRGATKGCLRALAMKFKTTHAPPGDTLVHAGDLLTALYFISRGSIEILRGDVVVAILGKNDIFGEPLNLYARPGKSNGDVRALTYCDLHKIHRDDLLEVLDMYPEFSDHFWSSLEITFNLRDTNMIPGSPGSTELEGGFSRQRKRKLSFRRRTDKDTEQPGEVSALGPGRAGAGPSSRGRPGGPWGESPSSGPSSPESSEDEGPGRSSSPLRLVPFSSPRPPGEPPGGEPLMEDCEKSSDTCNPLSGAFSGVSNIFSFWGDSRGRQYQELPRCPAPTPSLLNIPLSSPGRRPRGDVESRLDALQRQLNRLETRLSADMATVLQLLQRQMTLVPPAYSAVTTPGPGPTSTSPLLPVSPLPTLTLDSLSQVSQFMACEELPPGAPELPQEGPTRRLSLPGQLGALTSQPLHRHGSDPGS

In [1], `NC(=O)C(c1ccc(F)cc1)(c1ccc(F)cc1)c1cccc(F)c1` returned a thermodynamic solubility of 4.1 µM (≈ 1.4 µg/mL). In data set [2], the IC50 was 17 nM. In the data set on Liver, this compound came in with a Compound remaining of 19%.
With `NC(=O)C(c1ccccc1)(c1ccccc1F)c1ccccc1F`, the thermodynamic solubility in [1] was above 31 µM. For the same compound, in [2], the IC50 is 30 nM. This compound also yielded a Compound remaining in the data set on Liver of 48%.
In turn, `NC(=O)C(c1ccccc1)(c1ccccc1)c1ccc(F)c(F)c1` displayed a thermodynamic solubility in data set [1] of 4.3 µM (≈ 1.39 µg/mL). Further, in [2], the IC50 was 14 nM. The compound further registered a Compound remaining in the data set with Liver of 63%.
`c1ccc(C(C2=NCCO2)(c2ccccc2)c2ccccc2)cc1`: in data set [2], the IC50 came to 4300 nM.
`NC(=O)C(c1ccccc1)(c1ccc(F)cc1)c1ccc(F)cc1` [SENICAPOC]: the bioavailability in data set [3] was 51%. Also, the Activity in the data set on Mus musculus [4] was determined as 29.5 g/dL; in the data set on Mus musculus [6], 50.9%; with Mus musculus [7] it was 3 mmol; in the data set with Mus musculus [8] it was 1.5 mmol; in the data set on Mus musculus [9], 30.3 g/dL; with Mus musculus [10], 49.9%. This compound registered a peak concentration (Cmax) in data set [5] of 400 ng/mL. Moreover, on CYP3A4, the inhibition at 10 µM was below 20%. In data set [1], this compound registered a thermodynamic solubility of 3.8 µM (≈ 1.23 µg/mL). In addition, the Compound remaining in the data set with Liver is on record as 51%. Besides, the half-life in [11] is 1 h. Further, in data set [12], the Tmax came to 4 h.
In data set [1], `NC(=O)C(c1ccc(F)cc1)(c1ccccc1F)c1ccccc1F` displayed a thermodynamic solubility of 6.8 µM (≈ 2.32 µg/mL). Besides, the half-inhibitory concentration (IC50) in [2] stood at 15 nM. In the data set with Liver, the Compound remaining is given as 46%.
For `O=C(O)C(c1ccccc1)(c1ccccc1)c1ccccc1`, the IC50 in data set [2] was above 10000 nM.
Consider `COC(=O)C(c1ccccc1)(c1ccccc1)c1ccccc1`, for which the half-inhibitory concentration (IC50) in data set [2] was determined as 330 nM.
On to `NC(=O)C(c1ccccc1)(c1ccc(F)cc1)c1ccccc1F` (stereo unspecified), for which the Activity turned out to be 47% in the data set with Mus musculus [13]; 27 g/dL in the data set with Mus musculus [14]; 34 g/dL in the data set with Mus musculus [15]; 44.5% in the data set with Mus musculus [16]; 2 mmol in the data set on Mus musculus [17]; 4 mmol with Mus musculus [18]. The same compound yielded a Cmax in [5] of 250 ng/mL. Moreover, at CYP3A4, the inhibition at 10 µM was below 20%. Also, in [1], the thermodynamic solubility was 5.8 µM (≈ 1.88 µg/mL). For the same compound, the concentration for half-maximal inhibition (IC50) in [2] is 9 nM. In addition, in the data set on Liver, the Compound remaining came out at 40%. Further, the half-life in data set [11] is 2.5 h. The Tmax in data set [12] was 2 h.
`CN(C)C(=O)C(c1ccccc1)(c1ccccc1)c1ccccc1`: the IC50 in [2] was found to be 3150 nM.
`NC(=O)C(c1ccc(F)cc1)(c1ccc(F)cc1)c1ccccc1F` showed a thermodynamic solubility in data set [1] of 8.3 µM (≈ 2.83 µg/mL). Also, in data set [2], the IC50 was 10 nM. Moreover, the Compound remaining in the data set with Liver worked out at 62%.
Take `O=C1Nc2ccccc2C1(c1ccccc1)c1ccccc1`: the inhibition in data set [19] is below 20%.
Compound `NC(=O)C(c1ccccc1)(c1ccccc1)c1ccc(F)cc1` returned a thermodynamic solubility in data set [1] of 2.9 µM (≈ 0.886 µg/mL). Besides, the half-inhibitory concentration (IC50) in [2] came to 40 nM. This compound also returned a Compound remaining in the data set on Liver of 58%.
`NC(=O)C(c1ccccc1)(c1ccccc1)c1ccccc1F` gave a solubility (thermodynamic) in data set [1] of 10.6 µM (≈ 3.24 µg/mL). Further, the Compound remaining in the data set with Liver stood at 61%.
Take `NC(=O)C(c1cccc(F)c1)(c1cccc(F)c1)c1cccc(F)c1`: the thermodynamic solubility in data set [1] is 3.4 µM (≈ 1.16 µg/mL). The IC50 in [2] is 13 nM. The compound also registered a Compound remaining in the data set on Liver of 36%.
With `CCNC(=O)C(c1ccccc1)(c1ccccc1)c1ccccc1`, in [2], the IC50 was 1750 nM.
Turning to `CNC(=O)C(c1ccccc1)(c1ccccc1)c1ccccc1`, the inhibition at 10 µM at CYP3A4 and against hERG (KCNH2) was below 20% in each case. In addition, the 50% inhibitory concentration (IC50) in data set [2] is 550 nM.
In data set [1], `NC(=O)C(c1ccccc1)(c1cccc(F)c1)c1cccc(F)c1` had a solubility (thermodynamic) of 1.2 µM (≈ 0.388 µg/mL). Besides, in the data set on Liver, the Compound remaining was 43%.
For `NC(=O)C(c1ccc(F)cc1)(c1cccc(F)c1)c1cccc(F)c1`, the IC50 in data set [2] was 15 nM.
With `NC(=O)C(c1ccc(F)cc1)(c1ccc(F)cc1)c1ccc(F)cc1`, the thermodynamic solubility in [1] was found to be 2.6 µM (≈ 0.887 µg/mL). In addition, the concentration for half-maximal inhibition (IC50) in [2] is 14 nM. For the same compound, in the data set on Liver, the Compound remaining was determined as 25%.
As for `NC(=O)C(c1ccccc1)(c1ccccc1)c1ccc(F)cc1F`, the solubility (thermodynamic) in [1] amounted to 1.8 µM (≈ 0.582 µg/mL). The compound also gave a Compound remaining in the data set on Liver of 44%.

(Values after ChEMBL document CHEMBL1141563, “Novel inhibitors of the Gardos channel for the treatment of sickle cell disease” (J Med Chem, 2008).)
